{"source": "ChEMBL document CHEMBL1212799", "about": "(2010)", "key": {"[1]": {"system": "Klebsiella pneumoniae", "test": "fT>MIC in Klebsiella pneumoniae isolate 334 at 2 gram for every 8 hrs administered as 3 hrs infusion measured over 8-16 hrs in in vitro pharmcodynamic model", "type": "functional", "method_in_brief": "(§1)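 Samples assayed by HPLC (linear 0.25–40 µg/ml). Time free drug stayed above the modal triplicate broth-microdilution MIC (CLSI) calculated for each 8-h interval.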"}, "[2]": {"system": "Klebsiella pneumoniae", "test": "fT>MIC in Klebsiella pneumoniae isolate 360 at 2 gram for every 8 hrs administered as 3 hrs infusion measured over 8-16 hrs in in vitro pharmcodynamic model", "type": "functional", "method_in_brief": "as §1"}, "[3]": {"system": "Pseudomonas aeruginosa", "test": "fT>MIC in Pseudomonas aeruginosa isolate 1038 at 2 gram for every 8 hrs administered as 3 hrs infusion measured over 16-24 hrs in in vitro pharmcodynamic model", "type": "functional"}, "[4]": {"system": "Klebsiella pneumoniae", "test": "fT>MIC in Klebsiella pneumoniae isolate 368 at 2 gram for every 8 hrs administered as 3 hrs infusion over 24 hrs in in vitro pharmcodynamic model", "type": "functional"}, "[5]": {"system": "Klebsiella pneumoniae", "test": "fT>MIC in Klebsiella pneumoniae isolate 354 at 2 gram for every 8 hrs administered as 3 hrs infusion measured over 8-16 hrs in in vitro pharmcodynamic model", "type": "functional", "method_in_brief": "as §1"}, "[6]": {"system": "Pseudomonas aeruginosa", "test": "fT>MIC in Pseudomonas aeruginosa isolate 1038 at 2 gram for every 8 hrs administered as 3 hrs infusion measured over 8-16 hrs in in vitro pharmcodynamic model", "type": "functional"}, "[7]": {"system": "Pseudomonas aeruginosa", "test": "fT>MIC in Pseudomonas aeruginosa isolate 1177 at 2 gram for every 8 hrs administered as 3 hrs infusion measured over 16-24 hrs in in vitro pharmcodynamic model", "type": "functional"}, "[8]": {"system": "Klebsiella pneumoniae", "test": "Antibacterial activity against Klebsiella pneumoniae isolate 328A assessed as reduction of bacterial count at 8 ug/ml within 6 hrs in vitro pharmacodynamic model", "type": "functional"}, "[9]": {"system": "Klebsiella pneumoniae", "test": "fT>MIC in Klebsiella pneumoniae isolate 328A at 2 gram for every 8 hrs administered as 3 hrs infusion over 24 hrs in in vitro pharmcodynamic model", "type": "functional", "method_in_brief": "as §1"}, "[10]": {"system": "Klebsiella pneumoniae", "test": "fT>MIC in Klebsiella pneumoniae isolate 360 at 2 gram for every 8 hrs administered as 3 hrs infusion measured over 0-8 hrs in in vitro pharmcodynamic model", "type": "functional", "method_in_brief": "as §1"}, "[11]": {"system": "Klebsiella pneumoniae", "test": "Antibacterial activity against Klebsiella pneumoniae isolate 377 in vitro pharmacodynamic model", "type": "functional", "method_in_brief": "(§2)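 Simulated peak 38.4 µg/ml, trough 3.04 µg/ml. CAMHB at 37°C, 10^6 CFU/ml from overnight culture, drug started at 0.5 h. Two treated models plus one growth control. Change in log10 CFU/ml over 24 h on blood agar. Detection limit 10^1 CFU/ml.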"}, "[12]": {"system": "Klebsiella pneumoniae", "test": "fT>MIC in Klebsiella pneumoniae isolate 354 at 2 gram for every 8 hrs administered as 3 hrs infusion measured over 16-24 hrs in in vitro pharmcodynamic model", "type": "functional", "method_in_brief": "as §1"}, "[13]": {"system": "Klebsiella pneumoniae", "test": "fT>MIC in Klebsiella pneumoniae isolate 353 at 2 gram for every 8 hrs administered as 3 hrs infusion over 24 hrs in in vitro pharmcodynamic model", "type": "functional, isoalte 353", "method_in_brief": "as §1"}, "[14]": {"system": "Pseudomonas aeruginosa", "test": "fT>MIC in Pseudomonas aeruginosa isolate 896 at 2 gram for every 8 hrs administered as 3 hrs infusion measured over 8-16 hrs in in vitro pharmcodynamic model", "type": "functional"}, "[15]": {"system": "Klebsiella pneumoniae", "test": "Antibacterial activity against Klebsiella pneumoniae isolate 334 in vitro pharmacodynamic model", "type": "functional", "method_in_brief": "as §2"}, "[16]": {"system": "Pseudomonas aeruginosa", "test": "Antibacterial activity against Pseudomonas aeruginosa isolate 1030 assessed as reduction of bacterial count at 8 ug/ml within 6 hrs in vitro pharmacodynamic model", "type": "functional"}, "[17]": {"system": "Klebsiella pneumoniae", "test": "Antibacterial activity against Klebsiella pneumoniae isolate 351 assessed as reduction of bacterial count at 8 ug/ml within 6 hrs in vitro pharmacodynamic model", "type": "functional"}, "[18]": {"system": "Klebsiella pneumoniae", "test": "Antibacterial activity against Klebsiella pneumoniae isolate 361 assessed as reduction of bacterial count at 64 ug/ml within 6 hrs in vitro pharmacodynamic model", "type": "functional"}, "[19]": {"system": "Klebsiella pneumoniae", "test": "fT>MIC in Klebsiella pneumoniae isolate 351 at 2 gram for every 8 hrs administered as 3 hrs infusion measured over 8-16 hrs in in vitro pharmcodynamic model", "type": "functional", "method_in_brief": "as §1"}, "[20]": {"system": "Klebsiella pneumoniae", "test": "Antibacterial activity against Klebsiella pneumoniae isolate 377 assessed as reduction of bacterial count at 2 ug/ml within 6 hrs in vitro pharmacodynamic model", "type": "functional"}, "[21]": {"system": "Pseudomonas aeruginosa", "test": "Antibacterial activity against Pseudomonas aeruginosa isolate 896 assessed as reduction of bacterial count at 16 ug/ml within 6 hrs in vitro pharmacodynamic model", "type": "functional"}, "[22]": {"system": "Pseudomonas aeruginosa", "test": "fT>MIC in Pseudomonas aeruginosa isolate 1030 at 2 gram for every 8 hrs administered as 3 hrs infusion measured over 0-8 hrs in in vitro pharmcodynamic model", "type": "functional"}, "[23]": {"system": "Pseudomonas aeruginosa", "test": "Antibacterial activity against Pseudomonas aeruginosa isolate 1177 assessed as reduction of bacterial count at 8 ug/ml within 6 hrs in vitro pharmacodynamic model", "type": "functional"}, "[24]": {"system": "Pseudomonas aeruginosa", "test": "fT>MIC in Pseudomonas aeruginosa isolate 896 at 2 gram for every 8 hrs administered as 3 hrs infusion measured over 0-8 hrs in in vitro pharmcodynamic model", "type": "functional"}, "[25]": {"system": "Pseudomonas aeruginosa", "test": "fT>MIC in Pseudomonas aeruginosa isolate 1177 at 2 gram for every 8 hrs administered as 3 hrs infusion measured over 8-16 hrs in in vitro pharmcodynamic model", "type": "functional"}, "[26]": {"system": "Pseudomonas aeruginosa", "test": "fT>MIC in Pseudomonas aeruginosa isolate 988 at 2 gram for every 8 hrs administered as 3 hrs infusion measured over 8-16 hrs in in vitro pharmcodynamic model", "type": "functional"}, "[27]": {"system": "Klebsiella pneumoniae", "test": "fT>MIC in Klebsiella pneumoniae isolate 353 at 2 gram for every 8 hrs administered as 3 hrs infusion measured over 8-16 hrs in in vitro pharmcodynamic model", "type": "functional, isoalte 353", "method_in_brief": "as §1"}, "[28]": {"system": "Klebsiella pneumoniae", "test": "fT>MIC in Klebsiella pneumoniae isolate 351 at 2 gram for every 8 hrs administered as 3 hrs infusion measured over 16-24 hrs in in vitro pharmcodynamic model", "type": "functional", "method_in_brief": "as §1"}, "[29]": {"system": "Klebsiella pneumoniae", "test": "fT>MIC in Klebsiella pneumoniae isolate 354 at 2 gram for every 8 hrs administered as 3 hrs infusion measured over 0-8 hrs in in vitro pharmcodynamic model", "type": "functional", "method_in_brief": "as §1"}, "[30]": {"system": "Klebsiella pneumoniae", "test": "fT>MIC in Klebsiella pneumoniae isolate 375 at 2 gram for every 8 hrs administered as 3 hrs infusion over 24 hrs in in vitro pharmcodynamic model", "type": "functional"}, "[31]": {"system": "Klebsiella pneumoniae", "test": "fT>MIC in Klebsiella pneumoniae isolate 334 at 2 gram for every 8 hrs administered as 3 hrs infusion measured over 0-8 hrs in in vitro pharmcodynamic model", "type": "functional", "method_in_brief": "as §1"}, "[32]": {"system": "Pseudomonas aeruginosa", "test": "fT>MIC in Pseudomonas aeruginosa isolate 896 at 2 gram for every 8 hrs administered as 3 hrs infusion measured over 16-24 hrs in in vitro pharmcodynamic model", "type": "functional"}, "[33]": {"system": "Klebsiella pneumoniae", "test": "Antibacterial activity against Klebsiella pneumoniae isolate 351 in vitro pharmacodynamic model", "type": "functional", "method_in_brief": "(§3)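 Inoculum 10^6 CFU/ml; dosing began 0.5 h after inoculation. Two treated models plus one untreated control per isolate; blood-agar counts; change in log10 CFU/ml over 24 h (detection limit 10^1); drug levels checked by HPLC.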"}, "[34]": {"system": "Klebsiella pneumoniae", "test": "Antibacterial activity against Klebsiella pneumoniae isolate 354 in vitro pharmacodynamic model", "type": "functional", "method_in_brief": "as §3"}, "[35]": {"system": "Klebsiella pneumoniae", "test": "fT>MIC in Klebsiella pneumoniae isolate 375 at 2 gram for every 8 hrs administered as 3 hrs infusion measured over 8-16 hrs in in vitro pharmcodynamic model", "type": "functional"}, "[36]": {"system": "Klebsiella pneumoniae", "test": "Antibacterial activity against Klebsiella pneumoniae isolate 353 assessed as reduction of bacterial count at 16 ug/ml within 6 hrs in vitro pharmacodynamic model", "type": "functional, isoalte 353"}, "[37]": {"system": "Klebsiella pneumoniae", "test": "fT>MIC in Klebsiella pneumoniae isolate 375 at 2 gram for every 8 hrs administered as 3 hrs infusion measured over 16-24 hrs in in vitro pharmcodynamic model", "type": "functional"}, "[38]": {"system": "Pseudomonas aeruginosa", "test": "Antibacterial activity against Pseudomonas aeruginosa isolate 1177 in vitro pharmacodynamic model", "type": "functional", "method_in_brief": "as §2"}, "[39]": {"system": "Klebsiella pneumoniae", "test": "Antibacterial activity against Klebsiella pneumoniae isolate 375 assessed as reduction of bacterial count at 32 ug/ml within 6 hrs in vitro pharmacodynamic model", "type": "functional"}}, "data": [{"smiles": "C[C@@H](O)[C@H]1C(=O)N2C(C(=O)O)=C(S[C@@H]3CN[C@H](C(=O)N(C)C)C3)[C@H](C)[C@H]12", "note": "[MEROPENEM]", "values": [{"measurement": "fT>MIC", "setting": "[1]", "value": 0, "unit": "%"}, {"measurement": "fT>MIC", "setting": "[2]", "value": 0, "unit": "%"}, {"measurement": "fT>MIC", "setting": "[3]", "value": 82, "unit": "%"}, {"measurement": "fT>MIC", "setting": "[4]", "value": 16, "unit": "%"}, {"measurement": "fT>MIC", "setting": "[5]", "value": 56, "unit": "%"}, {"measurement": "fT>MIC", "setting": "[6]", "value": 100, "unit": "%"}, {"measurement": "fT>MIC", "setting": "[7]", "value": 78, "unit": "%"}, {"measurement": "log10cfu", "setting": "[8]", "value": ">3"}, {"measurement": "fT>MIC", "setting": "[9]", "value": 69, "unit": "%"}, {"measurement": "fT>MIC", "setting": "[10]", "value": 0, "unit": "%"}, {"measurement": "MIC", "setting": "[11]", "value": 2, "unit": "µg/mL"}, {"measurement": "fT>MIC", "setting": "[12]", "value": 3, "unit": "%"}, {"measurement": "fT>MIC", "setting": "[13]", "value": 47, "unit": "%"}, {"measurement": "fT>MIC", "setting": "[14]", "value": 63, "unit": "%"}, {"measurement": "MIC", "setting": "[15]", "value": 32, "unit": "µg/mL"}, {"measurement": "log10cfu", "setting": "[16]", "value": ">=3"}, {"measurement": "log10cfu", "setting": "[17]", "value": ">3"}, {"measurement": "log10cfu", "setting": "[18]", "value": ">3"}, {"measurement": "fT>MIC", "setting": "[19]", "value": 62, "unit": "%"}, {"measurement": "log10cfu", "setting": "[20]", "value": ">3"}, {"measurement": "log10cfu", "setting": "[21]", "value": ">=3"}, {"measurement": "fT>MIC", "setting": "[22]", "value": 75, "unit": "%"}, {"measurement": "log10cfu", "setting": "[23]", "value": ">=3"}, {"measurement": "fT>MIC", "setting": "[24]", "value": 50, "unit": "%"}, {"measurement": "fT>MIC", "setting": "[25]", "value": 78, "unit": "%"}, {"measurement": "fT>MIC", "setting": "[26]", "value": 50, "unit": "%"}, {"measurement": "fT>MIC", "setting": "[27]", "value": 59, "unit": "%"}, {"measurement": "fT>MIC", "setting": "[28]", "value": 50, "unit": "%"}, {"measurement": "fT>MIC", "setting": "[29]", "value": 68, "unit": "%"}, {"measurement": "fT>MIC", "setting": "[30]", "value": 16, "unit": "%"}, {"measurement": "fT>MIC", "setting": "[31]", "value": 0, "unit": "%"}, {"measurement": "fT>MIC", "setting": "[32]", "value": 56, "unit": "%"}, {"measurement": "MIC", "setting": "[33]", "value": 8, "unit": "µg/mL"}, {"measurement": "MIC", "setting": "[34]", "value": 8, "unit": "µg/mL"}, {"measurement": "fT>MIC", "setting": "[35]", "value": 0, "unit": "%"}, {"measurement": "log10cfu", "setting": "[36]", "value": ">3"}, {"measurement": "fT>MIC", "setting": "[37]", "value": 0, "unit": "%"}, {"measurement": "MIC", "setting": "[38]", "value": 8, "unit": "µg/mL"}, {"measurement": "log10cfu", "setting": "[39]", "value": ">3"}]}]}
